The source of these data is PubChem BioAssay AID821 (SRMLSC, 2007).

Molecules are shown by their SMILES. Active and inactive are the calls of the source.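 The calls were made as follows: active = compounds whose fitted half-maximal concentration for reducing fibroblast viability is 100 µM or lower; inactive = the rest.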

The experiment has as its system LL 47 lung fibroblast viability, ATP luminescence. Nature of the experiment: inhibition of LL 47 lung fibroblast growth, concentration-response curve, selectivity screen for endothelial cell growth inhibitor project, cellular system, ATP luminescence readout (AID 821). The method, boiled down: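 assay system = LL 47 human lung fibroblasts | quantity = 1,150 cells per well | compound = dose series 0.039–20 µM final, 0.2% DMSO | incubation = overnight cell settling, then 72 h compound exposure at 37 °C | signal = CellTiter-Glo luminescence readout of viable cells | read-out basis = % viability versus median cell-only wells, four-parameter EC50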
For the molecule `CC1=CC(C)(C)Nc2ccc(OC(=O)c3cccnc3)cc21`, the EC50 is 7.47 µM.
`O=C(c1ccc(F)cc1)C(CN1CCOCC1)c1ccccc1` (configuration not stated): the EC50 is 6.42 µM.
Consider `CCOc1cc(N2CCOCC2)c(OCC)cc1NC(=O)COc1cccc2cccnc12`, for which the concentration giving a half-maximal response (EC50) is 6.41 µM.
To `CCN(CC)c1ccc2c(c1)oc(=O)c1c(Cl)cc(=O)oc12` belongs 7.29 µM; to `Cc1ccc(-c2nn3c(C)nnc3s2)cc1NC(=O)c1ccc(-c2cccc(Cl)c2)o1`, 13.1 µM.
To `COc1ccc(NC(=O)/C(Cl)=C(/Cl)S(=O)(=O)Cc2ccccc2)cn1` belongs 6.19 µM.
In the case of `O=C1CC(c2ccco2)Cc2nc(Nc3nc(-c4ccccc4)c4ccccc4n3)ncc21` (configuration not stated), the EC50 is 14 µM.
Next, `CCCCS(=O)(=O)/C=C\C=C/S(=O)(=O)CCCC`: 0.936 µM; `CCCCCCOC(=O)C(C#N)c1nc2ccccc2nc1N1CCN(CC)CC1` (configuration not stated): 17.6 µM; `Oc1ccccc1-c1nnc(SCCN2CCOCC2)n1Cc1ccccc1`: 1.48 µM.
To `Cc1cccc(CS(=O)(=O)c2nnc([C@H](Cc3ccccc3)NC(=O)OC(C)(C)C)o2)c1` belongs 16.7 µM; to `COc1ccc(S(=O)(=O)N2N=C(C)Oc3ccccc3C2=O)cc1`, 19.5 µM; to `Cc1ccc(C2Oc3ccccc3C3=C2C(c2cccs2)n2ncnc2N3)cc1` (configuration not stated), 19.1 µM.
For the molecule `O=C1C=C(c2ccc(Cl)cc2)C(=O)N1Nc1ccccc1`, the EC50 is 14.9 µM.
Next, `CC1CC(C)CN(S(=O)(=O)c2ccc(C(=O)Nc3nnc(-c4cccs4)o3)cc2)C1` (configuration not stated): 8.61 µM; `O=C(/C=C/c1ccc(Cl)cc1)c1cccnc1`: 19.7 µM.
For the molecule `COc1ccc(C(=O)Oc2c(CN3CCOCC3)cc(Cl)c3cccnc23)cc1`, the half-maximal effective concentration (EC50) was 6.15 µM.
To `CCN(CCNC(=O)C1CCN(Cc2nc(-c3ccc(Cl)cc3)oc2C)CC1)c1ccccc1` belongs 17.8 µM; to `COc1ccc(-c2cc(C#N)nc(N3CCNCC3)n2)cc1`, 11.8 µM.
Next, `CCN(CC)CCn1c(=N)n(CCOc2ccccc2)c2ccccc21`: 10.7 µM.
To `CCOC(=O)c1c(CC(C)C)csc1NC=O` belongs 20.4 µM.
As for `O=c1c(Cl)c(NCCCO)cnn1-c1nc2ccccc2[nH]1`, the EC50 is 6.3 µM.
To `Cc1cc(NC(=O)c2cc(-c3ccncc3)nc3c(C)cccc23)no1` belongs 9.48 µM; to `COc1ccc(Nc2nc(N3CCCC3)nc3ccccc23)c(OC)c1`, 14.4 µM; to `C=CCOC(=O)C1=C(C)NC(SCC(=O)Nc2ccc(C)c(Cl)c2)=C(C#N)C1c1ccco1` (configuration not stated), 7.76 µM.
Take `Cn1cc(/C=N/n2cnc3scc(-c4ccccc4)c3c2=O)c2ccccc21`: the EC50 was 12.9 µM.
To `Cc1oc(-c2ccc(Cl)cc2)nc1CN1CCC(C(=O)N2CCN(Cc3ccccc3)CC2)CC1` belongs 17.5 µM; to `COc1ccc(-c2ccc(C#N)c(SCC(=O)Nc3sc4c(c3C#N)CCC4)n2)cc1OC`, 20.1 µM; to `COc1ccc(C(=O)C(CN2CCOCC2)c2ccccc2)cc1F` (configuration not stated), 5.53 µM.
To `COc1cc(N=c2ssnc2Cl)cc(OC)c1OC` belongs 15.2 µM; to `COc1ccc(S(=O)(=O)Nc2ccc(O)c3ccccc23)cc1`, 13.1 µM.
To `Cc1ccsc1/C=C/c1ccc2cccc(O)c2n1` belongs 10.9 µM.
As for `O=C(Oc1ccccc1)c1cccc2cccnc12`, the EC50 is 6.87 µM.
Next, `Cc1ccc(-n2c(SCC(=O)Nc3ccc4c(c3)OCO4)nnc2-c2cccs2)cc1`: 17.5 µM.
`CC1=NOC(=O)/C1=C/c1ccc(-c2ccc(Cl)cc2)o1`: the 50% effective concentration (EC50) is 13.9 µM.
Next, `O=C(NNC(=O)c1ccc([N+](=O)[O-])o1)c1ccccc1`: 11.7 µM.
For the molecule `CCOc1ccccc1-n1c(CN2CCN(C(=O)c3ccco3)CC2)nc2ccccc2c1=O`, the EC50 was 5.7 µM.
Take `Cn1c(=NC(=O)CCl)sc2ccccc21`: the EC50 is below 0.039 µM.
For the molecule `O=C(Oc1cccc2cccnc12)c1ccc2c(c1)OCCO2`, the 50% effective concentration (EC50) was 6.78 µM.
Next, `Cc1nc(NC(=O)CSc2nc3cccnc3n2C2CCCCC2)sc1C`: 8.49 µM; `COCc1cc(CN2CCCC2)c(O)c2ncccc12`: 11.7 µM.
To `CCOC(=O)c1sc2nc(C(C)C)c3c(c2c1N)CC(C)(C)OC3` belongs 12.4 µM.
Next, `O=C(Oc1c(CN2CCOCC2)cc(Cl)c2cccnc12)c1ccc(F)cc1`: 5.32 µM; `CCOC(=O)/C=C/S(=O)(=O)c1ccc(NC(C)=O)cc1`: 6.96 µM.
For `CCn1c(SCC(=O)Nc2cc(C)on2)nc2sc3c(c2c1=O)CCCC3`, the EC50 was > 10 µM (inactive).
As to `COc1ccc(-n2nnnc2S(=O)(=O)CC(=O)N2CCCCC2)cc1`, the EC50 was 6.12 µM.
Take `Cc1cc(C)c2oc(-c3ccc(Cl)c(NC(=O)c4ccc(C#N)cc4F)c3)nc2c1`: the 50% effective concentration (EC50) was 6.89 µM.
On to `CN1CCN(S(=O)(=O)c2ccc(NC(=O)Nc3cccc(Cl)c3)cc2)CC1`, for which the EC50 is 16.5 µM.
Next, `CCOc1cccc(-n2nnnc2-c2ccc(OC)cc2)c1`: 19.9 µM; `COc1cccc2sc(Nc3nc(C)c(C(C)=O)s3)nc12`: 5.54 µM.
To `COc1ccc(C(=O)Nc2ccccc2C(=O)N(Cc2ccco2)C(C(N)=O)C(C)C)cc1` (configuration not stated) belongs 17.4 µM; to `CC(C)c1nnc(NC(=O)CCS(=O)(=O)c2nc(-c3cccs3)cc(C(F)(F)F)n2)s1`, 12.8 µM; to `Cc1ccccc1NS(=O)(=O)c1ccc(N2CCCC2=O)cc1`, 16.3 µM.
In the case of `Oc1c(CN2CCN(c3ccccn3)CC2)cc(Cl)c2cccnc12`, the EC50 is 5.46 µM.
To `CC(=O)C(C(C)=O)c1c(Cl)c(O)c(O)c2c(C(=O)c3ccccc3)coc12` belongs 14.5 µM; to `CCOC(=O)c1c(NC(=O)CCl)sc(C(=O)N(CC)CC)c1C`, 6.25 µM.
As for `Cc1cccc(NC(=O)Nc2cccc(Oc3c(F)c(F)c(F)c(F)c3F)c2)c1`, the 50% effective concentration (EC50) was 17.5 µM.
Next, `O=C(CSc1cccc2cccnc12)N1CCCC1`: 12.7 µM.
As for `Fc1ccc2c(Cl)c(-c3nnc(-c4cccs4)o3)sc2c1`, the EC50 is 11.4 µM.
Next, `Cc1ccc(NC(=O)c2cc(NC(=O)c3ccco3)ccc2N2CCCCC2)cc1`: 18 µM; `O=c1[nH]c2cc3c(cc2cc1C(c1nnnn1Cc1ccccc1)N1CCCCCC1)OCCO3` (configuration not stated): 19.1 µM; `Cc1ccc2[nH]c3c(c2c1)CCCC3=O`: > 10 µM (inactive).
Take `CCCCOc1ccc(C(=O)C(CN2CCOCC2)c2ccccc2)cc1` (configuration not stated): the EC50 was 6.5 µM.
To `Cc1ccccc1-c1nc(CN2CCC(C(=O)NCCCN3CC(C)CC(C)C3)CC2)c(C)o1` (configuration not stated) belongs 10.6 µM; to `N#Cc1cc2sc3nnc(-c4ccncc4)n3c2cc1C#N`, 15.6 µM.
To `COCc1cc(=O)[nH]c(Nc2nc(C)c3ccccc3n2)n1` belongs 20.3 µM.
Consider `COC(=O)NC(=C(Cl)Cl)S(=O)(=O)c1ccccc1`, for which the EC50 was 12.2 µM.
`Cc1ccc(-c2csc3ncnc(Sc4nnc(CN5CCCCCC5=O)o4)c23)cc1`: the EC50 is 5.46 µM.
To `COc1ccc(CC(=O)Nc2ccc(-c3nc4cc(C)ccc4o3)c(O)c2)cc1OC` belongs 18.6 µM; to `CCC(C)(C)NC(=O)C(c1ccc(C)o1)N(Cc1cccs1)C(=O)Cn1nnc2ccccc21` (configuration not stated), 13.9 µM; to `CCCCCCc1cc2cc(-c3nnc(-c4ccccc4)o3)c(=O)oc2cc1O`, 20.3 µM.
Next, `OCc1ccc(O)c2ncccc12`: 9.4 µM.
